Key:
[1] = target: Metabotropic glutamate receptor 8 (Homo sapiens) (UniProt O00222); experiment: Inhibition of c-AMP by human Metabotropic glutamate receptor 8 (mGluR8) expressed in non-neuronal cells; format: cell-based
Summary of the method: (§1)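 Clonal nonneuronal cell lines expressing each mGlu subtype, washed in PBS with 3 mM glucose and 500 μM IBMX, preincubated 30 min at 37 °C. Compound added with forskolin (15 μM final), 20 min at 37 °C. Stopped with 6 mM EDTA and boiling. cAMP measured by [3H]cAMP SPA, with protein per well by Bradford assay. Read-out: EC50 for inhibition of forskolin-stimulated cAMP.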

[2] = target: Metabotropic glutamate receptor 7 (Homo sapiens) (UniProt Q14831); experiment: (§2) Inhibition of c-AMP by human Metabotropic glutamate receptor 7 (mGluR7) expressed in non-neuronal cells; format: cell-based; summary of the method: as §1
Metabotropic glutamate receptor 7 (Homo sapiens), sequence (Q14831 whole entry): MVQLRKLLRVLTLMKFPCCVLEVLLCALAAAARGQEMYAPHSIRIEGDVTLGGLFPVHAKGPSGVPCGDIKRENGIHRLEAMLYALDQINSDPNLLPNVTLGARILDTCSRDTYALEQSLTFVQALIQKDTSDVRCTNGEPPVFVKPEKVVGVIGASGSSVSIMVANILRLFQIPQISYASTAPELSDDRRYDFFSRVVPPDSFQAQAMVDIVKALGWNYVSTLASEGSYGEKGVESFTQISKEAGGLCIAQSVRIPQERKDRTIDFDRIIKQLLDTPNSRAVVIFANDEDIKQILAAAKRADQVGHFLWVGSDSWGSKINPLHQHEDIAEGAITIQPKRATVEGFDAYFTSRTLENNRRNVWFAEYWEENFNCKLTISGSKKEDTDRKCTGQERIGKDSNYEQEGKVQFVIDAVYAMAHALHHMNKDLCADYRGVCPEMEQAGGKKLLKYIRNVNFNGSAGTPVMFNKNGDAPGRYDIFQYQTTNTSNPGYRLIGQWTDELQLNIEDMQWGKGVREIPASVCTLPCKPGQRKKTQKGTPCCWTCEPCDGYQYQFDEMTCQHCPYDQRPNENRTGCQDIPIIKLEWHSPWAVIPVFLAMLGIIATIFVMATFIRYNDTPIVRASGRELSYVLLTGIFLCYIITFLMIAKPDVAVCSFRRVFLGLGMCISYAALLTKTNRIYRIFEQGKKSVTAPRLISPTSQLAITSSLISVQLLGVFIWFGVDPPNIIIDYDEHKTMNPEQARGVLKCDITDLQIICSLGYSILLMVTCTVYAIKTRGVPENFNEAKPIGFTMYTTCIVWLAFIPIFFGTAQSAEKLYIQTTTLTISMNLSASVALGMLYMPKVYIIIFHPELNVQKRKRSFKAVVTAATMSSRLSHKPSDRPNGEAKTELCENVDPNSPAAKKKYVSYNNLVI

[3] = target: Metabotropic glutamate receptor 6 (Homo sapiens) (UniProt O15303); experiment: (§3) Inhibition of c-AMP by human Metabotropic glutamate receptor 6 (mGluR6) expressed in non-neuronal cells; format: cell-based; summary of the method: as §1
[4] = target: Metabotropic glutamate receptor 2 (Homo sapiens) (UniProt Q14416); experiment: Inhibition of c-AMP by human Metabotropic glutamate receptor 2 (mGluR2) expressed in non-neuronal cells; format: cell-based; summary of the method: as §1
Metabotropic glutamate receptor 2 (Homo sapiens), sequence (Q14416 19-872 limits assumed): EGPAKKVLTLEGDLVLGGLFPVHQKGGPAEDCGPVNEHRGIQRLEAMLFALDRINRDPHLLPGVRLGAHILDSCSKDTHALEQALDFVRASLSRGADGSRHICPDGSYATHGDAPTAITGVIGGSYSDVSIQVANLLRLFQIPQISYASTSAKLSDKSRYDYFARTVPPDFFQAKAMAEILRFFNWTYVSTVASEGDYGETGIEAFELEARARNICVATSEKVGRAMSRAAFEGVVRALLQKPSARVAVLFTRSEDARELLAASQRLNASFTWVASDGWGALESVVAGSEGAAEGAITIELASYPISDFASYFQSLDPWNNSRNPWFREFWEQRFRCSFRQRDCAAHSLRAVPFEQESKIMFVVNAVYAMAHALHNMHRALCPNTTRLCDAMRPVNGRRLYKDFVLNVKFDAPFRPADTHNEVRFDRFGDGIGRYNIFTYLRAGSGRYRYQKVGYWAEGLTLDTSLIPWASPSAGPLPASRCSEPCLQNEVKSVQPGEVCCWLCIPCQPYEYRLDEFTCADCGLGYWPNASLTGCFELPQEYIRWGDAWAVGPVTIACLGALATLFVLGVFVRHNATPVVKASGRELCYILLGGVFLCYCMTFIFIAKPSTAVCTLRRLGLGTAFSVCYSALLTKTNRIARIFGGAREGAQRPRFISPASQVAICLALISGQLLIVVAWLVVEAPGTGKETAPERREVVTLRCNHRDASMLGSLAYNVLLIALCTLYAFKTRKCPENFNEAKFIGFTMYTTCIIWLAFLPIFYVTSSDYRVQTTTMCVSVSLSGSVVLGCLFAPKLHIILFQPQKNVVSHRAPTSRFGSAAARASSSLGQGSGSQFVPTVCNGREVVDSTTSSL

[5] = target: Metabotropic glutamate receptor 3 (Homo sapiens) (UniProt Q14832); experiment: (§4) Inhibition of c-AMP by human Metabotropic glutamate receptor 3 (mGluR3) expressed in non-neuronal cells; format: cell-based; summary of the method: as §1
Metabotropic glutamate receptor 3 (Homo sapiens), sequence (Q14832 23-879 limits assumed): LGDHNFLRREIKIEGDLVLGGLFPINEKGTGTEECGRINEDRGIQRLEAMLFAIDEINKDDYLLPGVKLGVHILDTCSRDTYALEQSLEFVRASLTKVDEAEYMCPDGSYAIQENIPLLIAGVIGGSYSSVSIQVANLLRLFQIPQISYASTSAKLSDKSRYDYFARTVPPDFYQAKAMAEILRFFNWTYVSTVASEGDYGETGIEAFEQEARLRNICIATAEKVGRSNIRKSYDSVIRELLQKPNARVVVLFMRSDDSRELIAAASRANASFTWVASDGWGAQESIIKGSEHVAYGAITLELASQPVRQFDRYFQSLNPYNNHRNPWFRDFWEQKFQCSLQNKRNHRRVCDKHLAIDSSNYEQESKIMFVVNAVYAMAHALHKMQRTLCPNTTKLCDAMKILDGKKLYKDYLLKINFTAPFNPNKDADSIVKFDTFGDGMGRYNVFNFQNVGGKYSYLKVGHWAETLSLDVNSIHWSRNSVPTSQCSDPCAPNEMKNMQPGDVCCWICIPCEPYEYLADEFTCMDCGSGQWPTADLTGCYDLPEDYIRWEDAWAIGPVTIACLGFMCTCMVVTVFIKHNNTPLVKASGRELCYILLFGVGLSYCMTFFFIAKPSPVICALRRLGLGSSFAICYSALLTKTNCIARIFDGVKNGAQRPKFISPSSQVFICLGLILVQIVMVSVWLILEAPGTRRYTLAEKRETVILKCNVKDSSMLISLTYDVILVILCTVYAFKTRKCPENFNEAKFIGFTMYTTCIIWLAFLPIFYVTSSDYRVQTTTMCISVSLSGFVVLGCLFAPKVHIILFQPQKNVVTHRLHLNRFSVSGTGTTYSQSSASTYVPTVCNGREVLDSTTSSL

[6] = target: Metabotropic glutamate receptor 4 (Homo sapiens) (UniProt Q14833); experiment: (§5) Inhibition of c-AMP by human Metabotropic glutamate receptor 4 (mGluR4) expressed in non-neuronal cells; format: cell-based; summary of the method: as §1
Metabotropic glutamate receptor 4 (Homo sapiens), sequence (Q14833 whole entry): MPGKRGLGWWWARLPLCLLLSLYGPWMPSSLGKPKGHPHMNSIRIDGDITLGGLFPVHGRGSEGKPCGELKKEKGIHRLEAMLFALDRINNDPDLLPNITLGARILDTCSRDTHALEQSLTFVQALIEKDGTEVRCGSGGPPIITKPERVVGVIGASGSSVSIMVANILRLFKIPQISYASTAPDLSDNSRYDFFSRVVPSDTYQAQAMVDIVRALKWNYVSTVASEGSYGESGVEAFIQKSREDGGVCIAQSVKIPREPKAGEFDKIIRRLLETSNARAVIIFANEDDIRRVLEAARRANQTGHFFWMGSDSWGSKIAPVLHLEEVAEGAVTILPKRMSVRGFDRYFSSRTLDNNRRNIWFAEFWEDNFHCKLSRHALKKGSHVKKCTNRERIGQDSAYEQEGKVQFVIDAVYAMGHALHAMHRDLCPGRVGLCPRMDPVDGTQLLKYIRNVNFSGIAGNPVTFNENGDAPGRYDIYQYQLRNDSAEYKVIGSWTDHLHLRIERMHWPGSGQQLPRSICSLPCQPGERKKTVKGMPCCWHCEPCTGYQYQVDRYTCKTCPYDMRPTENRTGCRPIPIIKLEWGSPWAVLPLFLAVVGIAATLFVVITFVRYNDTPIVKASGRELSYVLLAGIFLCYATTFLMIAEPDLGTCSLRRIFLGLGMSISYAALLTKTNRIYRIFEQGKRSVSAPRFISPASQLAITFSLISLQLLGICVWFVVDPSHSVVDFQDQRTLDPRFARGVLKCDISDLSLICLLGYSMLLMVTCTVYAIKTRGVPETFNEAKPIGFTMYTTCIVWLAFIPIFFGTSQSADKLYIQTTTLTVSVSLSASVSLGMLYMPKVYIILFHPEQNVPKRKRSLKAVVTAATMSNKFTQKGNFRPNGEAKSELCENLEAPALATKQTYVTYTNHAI

[7] = target: Metabotropic glutamate receptor 5 (Homo sapiens) (UniProt P41594); experiment: Phosphoinositide hydrolysis by human Metabotropic glutamate receptor 5 (mGluR5) expressed in non neuronal cells; format: cell-based
Metabotropic glutamate receptor 5 (Homo sapiens), sequence (P41594 21-1212 limits assumed): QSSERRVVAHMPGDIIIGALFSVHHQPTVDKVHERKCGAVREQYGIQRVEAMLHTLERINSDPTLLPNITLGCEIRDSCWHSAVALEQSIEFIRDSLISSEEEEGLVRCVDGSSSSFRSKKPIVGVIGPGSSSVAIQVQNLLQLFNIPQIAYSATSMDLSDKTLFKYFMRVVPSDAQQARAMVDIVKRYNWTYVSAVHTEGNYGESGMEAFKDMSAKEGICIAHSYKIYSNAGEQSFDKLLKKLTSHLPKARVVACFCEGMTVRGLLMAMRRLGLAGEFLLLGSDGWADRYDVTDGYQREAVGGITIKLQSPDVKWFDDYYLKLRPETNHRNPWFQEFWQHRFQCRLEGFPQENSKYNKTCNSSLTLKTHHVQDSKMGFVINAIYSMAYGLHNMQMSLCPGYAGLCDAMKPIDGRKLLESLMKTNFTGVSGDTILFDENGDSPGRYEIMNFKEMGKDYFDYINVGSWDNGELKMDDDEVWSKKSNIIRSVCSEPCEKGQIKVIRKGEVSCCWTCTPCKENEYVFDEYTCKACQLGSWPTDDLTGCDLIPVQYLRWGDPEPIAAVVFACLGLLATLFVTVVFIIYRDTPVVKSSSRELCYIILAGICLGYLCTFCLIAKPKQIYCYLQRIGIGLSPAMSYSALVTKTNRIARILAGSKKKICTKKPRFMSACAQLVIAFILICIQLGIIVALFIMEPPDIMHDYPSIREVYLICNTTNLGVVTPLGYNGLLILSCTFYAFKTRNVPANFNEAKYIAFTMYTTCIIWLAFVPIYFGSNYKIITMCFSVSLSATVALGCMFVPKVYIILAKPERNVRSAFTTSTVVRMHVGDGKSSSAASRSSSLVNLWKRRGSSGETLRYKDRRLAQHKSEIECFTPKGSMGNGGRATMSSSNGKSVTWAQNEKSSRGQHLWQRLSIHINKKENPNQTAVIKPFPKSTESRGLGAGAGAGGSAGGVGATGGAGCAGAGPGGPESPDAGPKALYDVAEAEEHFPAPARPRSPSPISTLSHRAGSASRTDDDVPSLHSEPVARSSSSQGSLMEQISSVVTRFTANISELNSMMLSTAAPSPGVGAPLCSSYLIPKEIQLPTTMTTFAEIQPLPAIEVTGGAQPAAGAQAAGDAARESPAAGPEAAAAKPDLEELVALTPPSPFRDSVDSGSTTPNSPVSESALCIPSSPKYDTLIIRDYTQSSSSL
Summary of the method: (§6)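 Transfected nonneuronal cells seeded at 2.5 × 10^5 per well in glutamine-free medium for 24 h, then labeled with [3H]myo-inositol (4 µCi/mL) for 20 h. Washed in buffer with 10 mM HEPES, inositol and LiCl. Compound added and incubated 60 min at 37 °C. [3H]inositol monophosphate separated by anion exchange and counted by scintillation. Read-out: EC50 for PI hydrolysis.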

[8] = target: Metabotropic glutamate receptor 6 (Homo sapiens) (UniProt O15303); experiment: as §3; format: cell-based; remark: listed apart in the source
Summary of the method: (§7)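 Clonal nonneuronal cell lines transfected with each mGlu receptor. Cells washed in Dulbecco's PBS with 3 mM glucose and 500 μM IBMX, preincubated 30 min at 37 °C, then washed. Compound added with forskolin (15 μM final) and incubated 20 min at 37 °C. Stopped with 6 mM EDTA plus boiling, cAMP measured by [3H]cAMP SPA and normalised to Bradford protein. EC50 for inhibition of forskolin-stimulated cAMP.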

[9] = target: Metabotropic glutamate receptor 3 (Homo sapiens) (UniProt Q14832); experiment: as §4; format: cell-based; summary of the method: as §7; remark: listed apart in the source
[10] = target: Metabotropic glutamate receptor 4 (Homo sapiens) (UniProt Q14833); experiment: as §5; format: cell-based; summary of the method: as §7; remark: listed apart in the source
[11] = target: Metabotropic glutamate receptor 7 (Homo sapiens) (UniProt Q14831); experiment: as §2; format: cell-based; summary of the method: as §7; remark: listed apart in the source
[12] = test system: Rattus norvegicus; experiment: Mean effective dose that significantly blocked fear-potentiated startle(oral administration); details: read-out: MED
[13] = target: Metabotropic glutamate receptor 5 (Homo sapiens) (UniProt P41594); experiment: Phosphoinositide hydrolysis by Metabotropic glutamate receptor 5 (mGluR5) expressed in non neuronal cells; format: cell-based; summary of the method: as §6
[14] = target: Metabotropic glutamate receptor 7 (Rattus norvegicus) (UniProt P35400); experiment: Inhibition of c-AMP by rat Metabotropic glutamate receptor 7 mGluR7) expressed in non-neuronal cells
Metabotropic glutamate receptor 7 (Rattus norvegicus), sequence (P35400 whole entry, looked up): as the sequence (Q14831 whole entry) above, with R5G, A27V, N454H, S488T, A520S, D578N counted along it

Activity [1] | Activity [2] | Activity [3] | Activity [4] | Activity [5] | Activity [6] | Activity [7] | Activity [13] | Activity [14] | Compound | Activity [8] | Activity [9] | Activity [10] | Activity [11] | minimal effective dose [12]
7 µM | > 100 µM | 2000 nM | 4 nM | 8 nM | > 100 µM | > 100 µM | – | – | N[C@@]1(C(=O)O)CS[C@H]2[C@H](C(=O)O)[C@H]21 | – | – | – | – | –
1.32 µM | > 100 µM | 1200 nM | 8 nM | 38 nM | > 100 µM | > 100 µM | – | – | C[C@H]1[C@H](C(=O)O)[C@H]1[C@H](N)C(=O)O | – | – | – | – | 0.0003 mg/kg
2.8 µM | – | – | 188 nM | 2000 nM | – | > 100 µM | – | – | C[C@@H]1[C@H](C(=O)O)[C@H]1[C@H](N)C(=O)O | – | – | – | – | –
– | – | – | 100 nM | – | – | – | > 100 µM | – | COC[C@H]1[C@H](C(=O)O)[C@H]1[C@H](N)C(=O)O | – | – | – | – | –
32 µM | – | 40000 nM | 300 nM | 200 nM | 23 µM | 389 µM | – | 40 µM | N[C@H](C(=O)O)C1[C@@H](C(=O)O)[C@@H]1C(=O)O (stereo not given in full) | – | – | – | – | –
– | – | – | 300 nM | – | – | > 100 µM | – | – | COC[C@@H]1[C@H](C(=O)O)[C@H]1[C@H](N)C(=O)O | – | – | – | – | –
0.4 µM | 47 µM | 600 nM | 300 nM | 600 nM | – | 17 µM | – | – | N[C@H](C(=O)O)[C@H]1C[C@@H]1C(=O)O | – | – | – | – | –

More lines, now with the values behind:

Compound | Activity [1] | Activity [2] | Activity [3] | Activity [4] | Activity [5] | Activity [6] | Activity [7] | Activity [13] | Activity [14] | Activity [8] | Activity [9] | Activity [10] | Activity [11] | minimal effective dose [12]
N[C@]1(C(=O)O)[C@H]2[C@@H](C[C@@H]1F)[C@@H]2C(=O)O | > 100 µM | – | – | – | – | – | > 100 µM | – | – | > 100 nM | 45.4 nM | > 100 µM | > 100 µM | –
N[C@@]1(C(=O)O)CC[C@H]2[C@H](C(=O)O)[C@H]21 [EGLUMETAD] | 11.5 µM | > 100 µM | 3000 nM | 7.9 nM | 21 nM | > 100 µM | > 100 µM | – | – | – | – | – | – | 3 mg/kg
N[C@@]1(C(=O)O)CC[C@@H](C(=O)O)C1 | 45 µM | 1000 µM | 18000 nM | 12000 nM | 860000 nM | 90 µM | 15 µM | – | – | – | – | – | – | –
N[C@@]1(C(=O)O)CO[C@H]2[C@H](C(=O)O)[C@H]21 | 2 µM | > 100 µM | 400 nM | 3 nM | 5 nM | 21 µM | > 100 µM | – | – | – | – | – | – | –
N[C@@]1(C(=O)O)CC(=O)[C@@H]2[C@H]1[C@@]2(F)C(=O)O | – | – | – | – | – | – | > 100 µM | – | – | > 100 nM | 2.7 nM | > 100 µM | > 100 µM | –
N[C@@H](CCC(=O)O)C(=O)O | – | 5400 µM | 20000 nM | – | 9000 nM | 12 µM | 4 µM | – | – | – | – | – | – | –
N[C@@]1(C(=O)O)CC[C@@H]2[C@H]1[C@@]2(F)C(=O)O | – | > 100 µM | > 100 nM | 16.6 nM | 89 nM | > 100 µM | > 100 µM | – | – | – | – | – | – | –

Reference: ChEMBL document CHEMBL1135971, “(2S,1'S,2'S,3'R)-2-(2'-carboxy-3'-methylcyclopropyl) glycine is a potent and selective metabotropic group 2 receptor agonist with anxiolytic properties” (2002)
